In ChEMBL document CHEMBL3425411, “Synthesis of β-Carboline-Based N-Heterocyclic Carbenes and Their Antiproliferative and Antimetastatic Activities against Human Breast Cancer Cells” (J Med Chem, 2015):
Active and inactive are the calls of the source. The calls are words filed in the database; no cut-off is given here.

Experiments:
Albumin [1] = target: T1, Albumin (Homo sapiens, UniProt P02768); assay: Binding affinity to human serum albumin at 2 to 50 uM at pH 7.4 by fluorescence spectra analysis; format: ADME; details: isolated protein, pH 7.4, 50 µM
How it was run: (§1)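 Fatty-acid-free HSA (10 μM) in 0.05 M phosphate buffer pH 7.4 was titrated with compound from 0 to 50 μM. Trp emission was excited at 295 nm and quenching was monitored. Data were fitted to the Stern–Volmer equation and a modified log[(F₀−F)/F] versus log[Q] plot, giving Kb and n from intercept and slope.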

MDA-MB-231 [2] = assay: Downregulation of CDK1 expression in human MDA-MB-231 cells at 5 to 7.5 uM after 24 hrs by Western blot analysis; format: functional, cell-based
How it was run: (§2)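 Cells were treated for 24 h. Lysates were made in RIPA buffer, and 40 μg protein was resolved on 10–15% SDS-PAGE and transferred to PVDF. Membranes were blocked with 5% milk and probed overnight at 4 °C with primary antibodies, then HRP secondaries. Detection was by ECL with β-actin as loading control. Blots represent three independent experiments.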

[3] = target: Mitogen-activated protein kinase; ERK1/ERK2 (Homo sapiens) (UniProt P27361+P28482); assay: Inhibition of ERK1/2 phosphorylation in human MDA-MB-231 cells at 5 to 7.5 uM after 24 hrs by Western blot analysis; format: cell-based
How it was run: (§3)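 MDA-MB-231 cells treated 24 h, then lysed in RIPA buffer. 40 μg protein run on 10–15% SDS–PAGE and transferred to PVDF. Blocked in 5% milk, probed overnight at 4 °C with primary antibodies (phospho- and total ERK1/2, JNK, p38, cleaved caspase-3), then HRP secondary. ECL detection with β-actin as loading control. Blots representative of three experiments.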

Albumin [4] = target: T1, Albumin; assay: Binding affinity to human serum albumin at 283 K at pH 7.4 by fluorescence spectra analysis; format: ADME; details: isolated protein
How it was run: (§4)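 Steady-state Trp fluorescence quenching of HSA (10 μM, 0.05 M phosphate pH 7.4, excitation 295 nm) by increasing compound was run at each of three temperatures. F₀/F was fitted to the Stern–Volmer equation for KSV. Binding constant Kb and n came from the modified equation log[(F₀−F)/F] = log Kb + n log[Q].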

MDA-MB-231 [5] = assay: Downregulation of survivin expression in human MDA-MB-231 cells at 5 to 7.5 uM after 24 hrs by Western blot analysis; format: functional, cell-based; how it was run: as §2
[6] = target: Matrix metalloproteinase-9 (Homo sapiens) (UniProt P14780); assay: Inhibition of MMP-9 in human MDA-MB-231 cells at 1 to 5 uM after 24 hrs by gelatin zymographic method; format: cell-based
How it was run: (§5)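 MDA-MB-231 cells, 1 × 10⁵ per well, treated 24 h with 0, 1, 2.5, 5 or 7.5 μM. Conditioned medium centrifuged and equal protein loaded on 8% SDS–PAGE containing 0.1% gelatin, run at 80 V. Triton X-100 washes, then developed 20 h at 37 °C in Tris-HCl pH 7.5 with NaCl, CaCl₂ and ZnCl₂. Coomassie stain, then destain.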

[7] = target: 72 kDa type IV collagenase (Homo sapiens) (UniProt P08253); assay: Inhibition of MMP-2 in human MDA-MB-231 cells at 1 to 5 uM after 24 hrs by gelatin zymographic method; format: cell-based; how it was run: as §5
Albumin [8] = target: T1, Albumin; assay: Binding affinity to human serum albumin at 303 K at pH 7.4 by fluorescence spectra analysis; format: ADME; details: isolated protein; how it was run: as §4
MDA-MB-231 [9] = assay: Upregulation of cleaved caspase-3 expression in human MDA-MB-231 cells at 5 to 7.5 uM after 24 hrs by Western blot analysis; format: functional, cell-based; how it was run: as §3
Albumin [10] = target: T1, Albumin; assay: Binding affinity to human serum albumin assessed as change in secondary structure up to 40 uM at pH 7.4 by circular dichroism spectra analysis; format: ADME; details: isolated protein
MDA-MB-231 [11] = assay: Antimigratory activity against human MDA-MB-231 cells at 2.5 to 5 uM after 12 to 24 hrs by wound healing assay; format: functional, cell-based
How it was run: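 2 × 10⁵ cells were plated in six-well plates and scratched with a 200 μL tip. Debris was removed, then cells were treated (0, 1, 2.5, 5, 7.5 μM; or 0–5 μM). The wound was photographed at 0, 12 and 24 h under 100× phase contrast. Area was measured as percent wound closure versus control. Three independent experiments, mean ± SEM.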

MDA-MB-231 [12] = assay: Downregulation of Bcl-2 expression in human MDA-MB-231 cells at 5 to 7.5 uM after 24 hrs by Western blot analysis; format: functional, cell-based; how it was run: as §2
MDA-MB-231 [13] = assay: Downregulation of CDC25C expression in human MDA-MB-231 cells at 5 to 7.5 uM after 24 hrs by Western blot analysis; format: functional, cell-based; how it was run: as §2
[14] = target: MAP kinase p38 (Homo sapiens) (UniProt O15264+Q15759+Q16539+P53778); assay: Induction of p38 MAPK phosphorylation in human MDA-MB-231 cells at 5 to 7.5 uM after 24 hrs by Western blot analysis; format: cell-based; how it was run: as §3
[15] = target: c-Jun N-terminal kinase, JNK (Homo sapiens) (UniProt P45983+P53779+P45984); assay: Inhibition of SAPK/JNK phosphorylation in human MDA-MB-231 cells at 5 to 7.5 uM after 24 hrs by Western blot analysis; format: cell-based; how it was run: as §3
MDA-MB-231 [16] = assay: Antiinvasive activity against human MDA-MB-231 cells at 1 uM after 48 hrs by transwell assay; format: functional, cell-based
How it was run: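 Matrigel (growth factor reduced, diluted in serum-free medium) coated on 8 μm pore polycarbonate transwell membranes, set 2 h at 37 °C. 30 000 cells/well seeded in RPMI-1640 with 1% FBS plus compound; lower chamber had 10% FBS as chemoattractant. After 48 h, non-invaded cells were swabbed off and invaded cells were methanol-fixed and stained with 0.1% crystal violet. At least 10 random fields were counted and expressed versus control.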

MDA-MB-231 [17] = assay: Induction of apoptosis in human MDA-MB-231 cells assessed as PARP cleavage at 5 to 7.5 uM after 24 hrs by Western blot analysis; format: functional, cell-based; how it was run: as §2
MDA-MB-231 [18] = assay: Downregulation of Bcl-XL expression in human MDA-MB-231 cells at 5 to 7.5 uM after 24 hrs by Western blot analysis; format: functional, cell-based; how it was run: as §2
Albumin [19] = target: T1, Albumin; assay: Binding affinity to human serum albumin at 293 K at pH 7.4 by fluorescence spectra analysis; format: ADME; details: isolated protein; how it was run: as §4
Albumin [20] = target: T1, Albumin; assay: Binding affinity to human serum albumin at 2 to 50 uM at pH 7.4 by spectroscopic analysis; format: ADME; details: isolated protein, pH 7.4, 50 µM; how it was run: as §1
MDA-MB-231 [21] = assay: Downregulation of cyclin B expression in human MDA-MB-231 cells at 5 to 7.5 uM after 24 hrs by Western blot analysis; format: functional, cell-based; how it was run: as §2

T1 sequence (P02768 whole entry): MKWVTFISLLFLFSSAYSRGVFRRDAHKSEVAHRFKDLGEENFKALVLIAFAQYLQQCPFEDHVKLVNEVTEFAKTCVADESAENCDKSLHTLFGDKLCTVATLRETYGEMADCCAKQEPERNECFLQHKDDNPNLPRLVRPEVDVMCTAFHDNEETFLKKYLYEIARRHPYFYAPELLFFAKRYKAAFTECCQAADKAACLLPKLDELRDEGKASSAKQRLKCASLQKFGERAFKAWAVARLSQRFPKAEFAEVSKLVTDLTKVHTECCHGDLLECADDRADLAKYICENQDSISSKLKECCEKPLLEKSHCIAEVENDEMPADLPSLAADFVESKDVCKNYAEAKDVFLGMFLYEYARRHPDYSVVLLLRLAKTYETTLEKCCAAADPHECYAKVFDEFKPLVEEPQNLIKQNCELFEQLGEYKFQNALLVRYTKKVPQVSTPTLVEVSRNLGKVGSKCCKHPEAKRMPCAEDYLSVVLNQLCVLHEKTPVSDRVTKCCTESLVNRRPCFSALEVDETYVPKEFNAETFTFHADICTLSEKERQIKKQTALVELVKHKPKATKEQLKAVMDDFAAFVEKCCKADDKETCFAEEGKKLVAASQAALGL
Sequence of Matrix metalloproteinase-9 (Homo sapiens) (P14780 whole entry): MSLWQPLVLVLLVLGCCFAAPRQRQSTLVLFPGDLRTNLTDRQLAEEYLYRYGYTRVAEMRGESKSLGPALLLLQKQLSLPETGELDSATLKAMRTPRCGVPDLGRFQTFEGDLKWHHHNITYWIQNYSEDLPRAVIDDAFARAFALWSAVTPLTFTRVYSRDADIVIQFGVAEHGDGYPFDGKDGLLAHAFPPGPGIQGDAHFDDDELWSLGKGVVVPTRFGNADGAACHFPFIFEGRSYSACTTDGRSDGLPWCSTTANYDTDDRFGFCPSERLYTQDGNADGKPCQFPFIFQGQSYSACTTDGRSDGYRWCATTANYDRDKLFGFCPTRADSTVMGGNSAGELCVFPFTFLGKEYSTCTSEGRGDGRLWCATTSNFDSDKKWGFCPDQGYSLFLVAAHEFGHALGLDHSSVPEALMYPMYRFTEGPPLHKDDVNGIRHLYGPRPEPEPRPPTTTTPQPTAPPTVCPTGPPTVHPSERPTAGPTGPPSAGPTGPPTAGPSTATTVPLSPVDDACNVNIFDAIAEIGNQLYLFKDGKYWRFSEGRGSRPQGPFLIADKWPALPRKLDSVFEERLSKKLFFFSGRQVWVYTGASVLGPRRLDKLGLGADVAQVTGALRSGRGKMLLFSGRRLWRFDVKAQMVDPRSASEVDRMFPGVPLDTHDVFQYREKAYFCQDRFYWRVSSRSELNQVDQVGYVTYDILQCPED
Sequence of Mitogen-activated protein kinase; ERK1/ERK2 (Homo sapiens) (P27361 whole entry, looked up): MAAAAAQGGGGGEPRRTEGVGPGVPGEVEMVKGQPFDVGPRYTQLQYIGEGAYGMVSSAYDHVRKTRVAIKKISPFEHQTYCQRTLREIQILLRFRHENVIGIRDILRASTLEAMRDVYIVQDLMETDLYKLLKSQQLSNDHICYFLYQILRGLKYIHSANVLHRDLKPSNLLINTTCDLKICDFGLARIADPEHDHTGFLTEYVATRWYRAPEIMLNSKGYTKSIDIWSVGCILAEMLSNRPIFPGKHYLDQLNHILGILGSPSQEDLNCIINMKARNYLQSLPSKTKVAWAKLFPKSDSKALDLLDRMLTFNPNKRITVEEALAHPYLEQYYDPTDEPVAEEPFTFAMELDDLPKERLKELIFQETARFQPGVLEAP
Sequence of Mitogen-activated protein kinase; ERK1/ERK2 (Homo sapiens) (P28482 whole entry, looked up): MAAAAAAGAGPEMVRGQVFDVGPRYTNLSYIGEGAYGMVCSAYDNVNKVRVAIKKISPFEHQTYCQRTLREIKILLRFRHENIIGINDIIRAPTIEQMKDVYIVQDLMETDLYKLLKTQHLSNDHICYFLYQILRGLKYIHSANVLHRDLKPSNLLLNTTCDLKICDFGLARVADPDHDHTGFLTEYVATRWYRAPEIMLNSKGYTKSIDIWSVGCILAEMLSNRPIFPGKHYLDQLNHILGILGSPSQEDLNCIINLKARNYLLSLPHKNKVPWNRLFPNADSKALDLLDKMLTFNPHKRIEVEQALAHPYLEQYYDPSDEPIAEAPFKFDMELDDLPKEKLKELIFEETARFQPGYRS
Sequence of 72 kDa type IV collagenase (Homo sapiens) (P08253 110-660 limits assumed): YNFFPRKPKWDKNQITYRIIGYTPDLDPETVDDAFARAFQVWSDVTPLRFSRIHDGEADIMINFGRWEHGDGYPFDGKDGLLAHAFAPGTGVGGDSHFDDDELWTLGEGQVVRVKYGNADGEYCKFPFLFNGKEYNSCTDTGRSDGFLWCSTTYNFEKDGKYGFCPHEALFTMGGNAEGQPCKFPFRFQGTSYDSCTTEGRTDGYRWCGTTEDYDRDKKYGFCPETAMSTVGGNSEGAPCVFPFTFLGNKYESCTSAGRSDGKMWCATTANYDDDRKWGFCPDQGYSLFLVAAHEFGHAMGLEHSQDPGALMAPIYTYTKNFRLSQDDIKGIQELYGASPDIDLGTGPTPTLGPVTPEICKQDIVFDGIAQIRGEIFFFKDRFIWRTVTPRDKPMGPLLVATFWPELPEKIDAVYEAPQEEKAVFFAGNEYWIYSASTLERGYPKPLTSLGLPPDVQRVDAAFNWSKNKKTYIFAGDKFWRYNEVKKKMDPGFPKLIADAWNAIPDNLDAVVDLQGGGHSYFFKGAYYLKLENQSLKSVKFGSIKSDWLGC

COC(=O)c1cc2c3ccccc3[nH]c2c2cn(-c3ccc(F)cc3Cl)c[n+]12.[Cl-]
Activity (Albumin [1]): Active | Activity (MDA-MB-231 [2]): Active | inhibition [3]: Active | Kb (Albumin [4]): 9.77 ×10⁴ L/mol | Activity (MDA-MB-231 [5]): Active | inhibition [6]: Active | inhibition [7]: Active | Kb (Albumin [8]): 7.94 ×10⁴ L/mol | Activity (MDA-MB-231 [9]): Active | Activity (Albumin [10]): Not Active | Activity (MDA-MB-231 [11]): Active | Activity (MDA-MB-231 [12]): Active | Activity (MDA-MB-231 [13]): Active | Activity [14]: Active | inhibition [15]: Active | Activity (MDA-MB-231 [16]): Active | Activity (MDA-MB-231 [17]): Active | Activity (MDA-MB-231 [18]): Active | Kb (Albumin [19]): 8.91 ×10⁴ L/mol | Activity (Albumin [20]): Active | Activity (MDA-MB-231 [21]): Active
